SENP8 block-1: SENP8 protease inhibition. Q96LD8. purified SENP8, Z-RLRGG-aminoluciferin cleavage, luminescence. inhibition, % at 10 µM. 1.2% of 330,000 active. AID 2540; in the data active means inhibition above about 50%
SENP1 FRET inh: SENP1 (human) catalytic domain inhibition | 0.21% of 360,000 active | Q9P0U3 | inhibition, % at 10 µM | recombinant SENP1 catalytic domain, CyPet-SUMO1-YPet FRET cleavage | AID 624204;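 active means inhibition at least 30% at 10 µM, raw YFP signal under a set limit, fluorescence ratio 0.5 to 1.5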
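Material: hSENP1 catalytic domain, recombinant; medium: Tris pH 8 with BME, BSA, NP40 and catalase; compound: single concentration of 10 µM compound, 0.5% DMSO final; technique: FRET read of cyan and yellow fluorescence; timing: 50 min enzyme reaction, room temperature, light-protected; reagent: SFCypet-SUMO1-SFYpet substrate at 25 nM; control set: no-enzyme low, enzyme-DMSO high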
SENP6 block: blocks the human protease SENP6; Q9GZR1; AID 2599; inhibition, % at 10 µM; 1.8% of 330,000 active; Recombinant SENP6 catalytic domain, aminoluciferin luminescence;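 active means inhibition above about 50% at the single tested dose, limit read from the data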
HSP90 inh: HSP90 refolding inhibition in rabbit reticulocyte lysate | luciferase refolding luminescence, 3 h | inhibition, % at 5.6 µM | 0.91% of 290,000 active;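 active means inhibition above the screen-wide mean plus 3 SD, computed separately per campaign, cut at about 16% in these data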;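 further: inhibitors lower the luminescence because luciferase stays unfolded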
SENP8 block-2: SENP8 (human) protease inhibition; Q96LD8; recombinant SENP8, Nedd8 substrate fluorescence; inhibition, % at 20 µM; 0.64% of 360,000 active; AID 602440; in the data active means inhibition mostly above about 40%, no sharp cut-off; inactive means mostly below about 27%
SENP7 block: blocks the human protease SENP7; Q9BQF6; recombinant SENP7, Z-RLRGG-aminoluciferin luminescence, 40 min; inhibition, % at 5 µM; 1.5% of 330,000 active; AID 434973;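 active means inhibition above about 50% at the single test dose, limit read from the data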
Target sequence (Q9BQF6 706-1050 limits assumed): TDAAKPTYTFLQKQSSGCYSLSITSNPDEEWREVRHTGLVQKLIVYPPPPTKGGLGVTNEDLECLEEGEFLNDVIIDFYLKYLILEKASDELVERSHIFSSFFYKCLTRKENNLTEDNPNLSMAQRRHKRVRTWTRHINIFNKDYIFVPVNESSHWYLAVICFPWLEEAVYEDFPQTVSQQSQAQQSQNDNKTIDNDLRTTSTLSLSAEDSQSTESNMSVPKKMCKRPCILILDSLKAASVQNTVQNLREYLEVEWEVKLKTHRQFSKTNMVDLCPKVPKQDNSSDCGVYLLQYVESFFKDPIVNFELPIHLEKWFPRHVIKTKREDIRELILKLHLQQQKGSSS
SENP8 conf: confirmation of human SENP8 protease inhibitors; 40% of 6,200 active; inhibition, % at 12.5 µM; Recombinant SENP8, Z-RLRGG-aminoluciferin luminescence, 60 min; shares compounds with SENP7 block;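 active means mean inhibition across replicates above about 50%, limit read from the data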
SENP6 conf: human SENP6 inhibition, confirmed. shares compounds with SENP7 block. recombinant SENP6, Z-RLRGG-aminoluciferin luminescence. inhibition, % at 12.5 µM. 58% of 6,200 active. AID 488915
SENP7 conf: human SENP7 inhibition, confirmed; inhibition, % at 12.5 µM; 69% of 6,200 active; shares compounds with SENP7 block; recombinant SENP7, Z-RLRGG-aminoluciferin luminescence, 40 min
Casp3 SENP sel: selectivity test for SENP inhibitors: human caspase-3 inhibition; shares compounds with SENP7 block; purified caspase-3, Z-DEVD-aminoluciferin luminescence, 60 min; inhibition, % at 12.5 µM; 60% of 6,200 active;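 active means mean inhibition above about 50%, limit read from the data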
Target sequence (P42574 28-227 limits assumed): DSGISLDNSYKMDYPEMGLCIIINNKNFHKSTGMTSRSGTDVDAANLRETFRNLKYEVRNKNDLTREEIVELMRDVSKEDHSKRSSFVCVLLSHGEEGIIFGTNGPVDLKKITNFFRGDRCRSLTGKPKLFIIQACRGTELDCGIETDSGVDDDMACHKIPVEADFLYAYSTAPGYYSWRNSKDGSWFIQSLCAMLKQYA
Luc interf: counter-screen for SENP inhibitors: luminescence interference; inhibition, % at 12.5 µM; Pre-incubated SENP8/Z-RLRGG-aminoluciferin, luciferase luminescence interference; 39% of 6,200 active; shares compounds with SENP7 block;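 active means mean inhibition above about 50% when retested at one dose, limit read from the data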
A number is an active result; . = inactive; / = not tested or not shown. This is a sample that favours compounds with a hit; in the whole collection about 2.9% have one here.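 How the source made its calls, unless noted: active means mean inhibition above about 50% in the one-dose retest (limit read from the data); inactive means the rest.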

SMILES	SENP8 block-1	SENP1 FRET inh	SENP6 block	HSP90 inh	SENP8 block-2	SENP7 block	SENP8 conf	SENP6 conf	SENP7 conf	Casp3 SENP sel	Luc interf
CCCCCCN1C[C@@H](O)[C@H](n2cc(C3CC3)nn2)C[C@@H]1c1ccc(C)cc1	/	.	/	/	.	/	/	/	/	/	/
Cc1nc(SCC(=O)N2CCOCC2)c2c(=O)n(C)c(=O)n(CC(C)C)c2n1	.	.	.	/	.	.	/	/	/	/	/
CN(C)c1ccc(/C=C/C(=O)c2ccccc2O)cc1	86	.	92	.	.	89	.	.	.	.	.
CCOC(=O)c1sc(NC(=O)c2ccc(S(=O)(=O)N(C)C)cc2)cc1C	.	.	.	.	.	.	/	/	/	/	/
Oc1[nH]c2ccccc2c1N=Nc1ccccc1F	.	.	.	.	.	75	.	.	.	.	.
C/C(=N/NC(=O)c1ccccc1O)c1ccc(N2C(=O)C3CCCCC3C2=O)cc1 (stereo not drawn)	.	.	62	.	.	.	.	.	.	.	.
N#Cc1ccccc1OCc1cccc(S(=O)(=O)N2CCOCC2)c1	.	.	.	/	.	.	/	/	/	/	/
COc1ccc(NC(=O)C=C(C)C)cc1Cl	93	.	94	.	.	.	.	94	100	96	94
C#Cc1cccc(NC(=O)c2ccc3c(c2)C(=O)N(Cc2cccnc2)C3=O)c1	.	.	60	.	.	75	.	.	88	54	56
O=[N+]([O-])c1ccc(N/N=C/c2ccccc2O)cc1	58	.	70	.	.	.	.	.	83	.	.
CCC(=O)N1CCC1(C)C(=O)Nc1ccc(C)c(C)c1 (stereo not drawn)	/	.	/	/	.	/	/	/	/	/	/
Cc1nc(-c2nnc(-c3ccccc3)o2)c(C(F)(F)F)o1	.	.	.	.	.	.	/	/	/	/	/
Clc1ccccc1Nc1nnc(-c2ccncc2)s1	96	.	98	22	.	100	98	99	102	97	.
CCOC(=O)c1ccc(OCC(=O)c2ccc(O)cc2O)cc1	.	.	55	.	.	.	.	.	64	66	.
Brc1ccc(-n2cnc(-c3ccccc3)c2)cc1	69	.	71	.	.	79	61	62	92	59	.
C/C(=N/OC(=O)c1ccccc1Br)c1ccc(C)cc1	.	.	61	.	.	.	.	.	72	.	.
Cc1ccc(N=Nc2c(O)n(CN3CCOCC3)c3ccccc23)cc1	78	.	67	.	.	84	.	88	98	63	.
S=C(Nc1ccc(-c2nc3ccccc3[nH]2)cc1)Nc1cccnc1	.	.	65	.	.	.	.	.	.	.	.
COc1ccc(C(=O)Nc2ccc(N3CCCC3)cc2)cc1Br	59.9	.	63.7	.	.	.	.	.	.	.	.
c1csc(-c2nc(-c3ccc(-c4ccon4)s3)no2)c1	.	.	51	.	.	88	.	.	.	.	.
CC(C)(CNC(=O)c1cccs1)CNC(=O)c1cccs1	.	.	.	.	.	84	.	.	.	.	.
COc1ccc(N=Nc2cc(C)ccc2O)cc1	95.7	.	.	.	.	98.7	84.5	97.4	102.1	91.9	92.4
Brc1ccc(-c2noc(-c3ccccn3)n2)o1	86	.	85	.	.	91	.	86	99	93	.
CC(C)C[C@H](NC(=O)C1CC(=O)N(c2ccc(F)cc2)C1)C(=O)N1CCCCC1 (stereo partly drawn)	.	.	.	.	.	.	/	/	/	/	/
Cc1occc1C(=O)Nc1ccc(OCc2ccccc2)cc1	96	.	98	.	.	100	90	100	104	99	73
SMILES	SENP8 block-1	SENP1 FRET inh	SENP6 block	HSP90 inh	SENP8 block-2	SENP7 block	SENP8 conf	SENP6 conf	SENP7 conf	Casp3 SENP sel	Luc interf
CCN1CCN(c2ccc(S(=O)(=O)N3CCCCC3)cc2NC(=O)c2cccc(OC(F)F)c2)CC1	.	.	.	/	.	.	/	/	/	/	/
COc1ccc(OCCOc2ccc(/C=C3\C(=N)N4N=C(C)SC4=NC3=O)cc2)cc1	.	.	.	/	.	.	/	/	/	/	/
COCCCN1C(=O)C(CC(=O)NC(c2ccccc2)c2ccccc2)CC(C(=O)N(C(C)C)C(C)C)=C1C (stereo not drawn)	/	.	/	/	.	/	/	/	/	/	/
CCN1CCC(O)(C(C(=O)O)c2ccccc2)CC1 (stereo not drawn)	/	.	/	/	.	/	/	/	/	/	/
Clc1ccc2oc(-c3ccccn3)nc2c1	.	.	67	.	.	57	.	56	86	78	.
Cc1cc(NC(=O)CSc2cn(CCNC(=O)c3ccccc3)c3ccccc23)no1	.	.	.	.	.	.	/	/	/	/	/
O=C(Nc1cc(Cl)ccc1-n1cncn1)c1cc(F)c(F)c(F)c1F	.	.	.	/	.	.	/	/	/	/	/
CN1C(=O)/C(=C\c2cccc(OCc3ccccc3)c2)SC1=S	.	.	.	.	.	.	/	/	/	/	/
O=C(Nc1cccnc1)c1cc2cc(Br)ccc2o1	85	.	91	.	.	92	89	88	100	91	.
Cc1csc(NC(=O)c2ccco2)n1	.	.	.	.	.	.	/	/	/	/	/
CC(C)C(=O)Nc1nnc(CSCc2ccccc2F)s1	.	.	.	.	.	.	/	/	/	/	/
COc1ccc(-n2c(=S)[nH]c3cc(C(=O)NCc4ccccc4)ccc3c2=O)c(OC)c1	.	.	.	.	.	.	/	/	/	/	/
Cc1cccc(NC(=S)N=Nc2c(O)n(CN3CCOCC3)c3ccccc23)c1C	.	.	.	.	.	.	/	/	/	/	/
Cc1noc(C)c1CSCC(=O)Nc1ccccc1N1CCCC1	/	.	/	/	.	/	/	/	/	/	/
Cc1cccnc1Nc1nc(-c2ccc(O)cc2O)cs1	56	.	69	.	.	.	81	81	92	.	.
O=C(NCCN1CCOCC1)C1CCC(CNS(=O)(=O)c2ccc(Cl)cc2)CC1 (stereo not drawn)	.	.	.	.	.	59.6	.	.	.	.	.
FC(F)(F)c1cc(Cl)c2nc(-c3ccccc3)c(Cc3ccccc3)n2c1	/	.	/	/	.	/	/	/	/	/	/
O=C(NCC[C@@H]1CC[C@@H](NS(=O)(=O)Cc2ccccc2)[C@@H](CO)O1)C1CC1	/	.	/	/	.	/	/	/	/	/	/
C/C(=N\NC(=O)c1cc2c(s1)CCC(C)C2)c1ccc[nH]1 (stereo not drawn)	.	.	.	/	.	70	.	.	81	59	.
CCOC(=O)c1sc(NC(=O)c2ccc(CC)s2)nc1C	.	.	.	.	.	67	.	.	.	.	.
